Active and inactive are the calls of the source.
Columns and labels:
Rattus norvegicus [1] = species on record: Rattus norvegicus; assay: Complete remission of DMBA-induced hormone-dependent mammary carcinoma tumors in rats at 9 mg; assay type: functional
Method in brief: (§1)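 Female SD rats bearing DMBA-induced, hormone-dependent mammary adenocarcinoma, with at least one tumor >140 mm², were grouped in tens. Dosing was sc per kg body weight: a single dose daily Monday–Thursday and a double dose Friday. Ovariectomy served as the comparison arm. Complete remission was defined as a tumor no longer palpable. Body weight and tumor area changes were also recorded.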

Rattus norvegicus [2] = species on record: Rattus norvegicus; assay: Number of DMBA-induced hormone-dependent mammary carcinoma tumors in ovariectomised rats; assay type: functional
Method in brief: (§2)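 DMBA-induced, hormone-dependent mammary adenocarcinoma in SD rats, with ovariectomy as the treatment. Rats bearing at least one tumor >140 mm² were placed in groups of ten. Tumors were counted at the start and as new tumors. Responses were scored as complete remission, partial remission (≥50% size reduction), no change or progression, with % change in tumor area and body weight.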

Rattus norvegicus [3] = species on record: Rattus norvegicus; assay: Complete remission of DMBA-induced hormone-dependent mammary carcinoma tumors in ovariectomised rats; assay type: functional; method in brief: as §1
Rattus norvegicus [4] = species on record: Rattus norvegicus; assay: Percent change in body weight DMBA-induced hormone-dependent mammary carcinoma tumors in rats at 4.5 mg for 7 days; assay type: functional
Rattus norvegicus [5] = species on record: Rattus norvegicus; assay: Percent change in body weight DMBA-induced hormone-dependent mammary carcinoma tumors in rats at 9 mg for 7 days; assay type: functional
Rattus norvegicus [6] = species on record: Rattus norvegicus; assay: Partial remission of DMBA-induced hormone-dependent mammary carcinoma tumors in ovariectomised rats; assay type: functional; method in brief: as §2
Rattus norvegicus [7] = species on record: Rattus norvegicus; assay: Percent unchanged tumor size of DMBA-induced hormone-dependent mammary carcinoma tumors in rats at 9 mg; assay type: functional
Rattus norvegicus [8] = species on record: Rattus norvegicus; assay: Percent unchanged tumor size of DMBA-induced hormone-dependent mammary carcinoma tumors in ovarectiemised rats; assay type: functional; method in brief: as §2
Rattus norvegicus [9] = species on record: Rattus norvegicus; assay: Progression of DMBA-induced hormone-dependent mammary carcinoma tumors in rats at 2.25 mg; assay type: functional
Rattus norvegicus [10] = species on record: Rattus norvegicus; assay: Progression of DMBA-induced hormone-dependent mammary carcinoma tumors in rats at 9 mg; assay type: functional
Rattus norvegicus [11] = species on record: Rattus norvegicus; assay: Initial tumor number of DMBA-induced hormone-dependent mammary carcinoma in rats at 9 mg; assay type: functional
Method in brief: (§3)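 DMBA-induced, hormone-dependent mammary adenocarcinoma in SD rats. Rats bearing at least one tumor >140 mm² were placed in groups of ten. Compound was given sc as a single dose (mg/kg) daily Monday–Thursday and a double dose on Friday. Tumors were counted at the start and as new tumors; responses were scored as complete remission (not palpable), partial remission (≥50% reduction), no change or progression. Tumor area and body weight were recorded as % change.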

Rattus norvegicus [12] = species on record: Rattus norvegicus; assay: Initial tumor number of DMBA-induced hormone-dependent mammary carcinoma in rats at 2.25 mg; assay type: functional; method in brief: as §3
[13] = biological target: T1, Estrogen receptor (Mus musculus) (UniProt O08537+P19785); assay: Antiestrogenic activity in uterotrophic test in mice at 5 ug; assay type: functional
T1 sequence (O08537 whole entry, looked up): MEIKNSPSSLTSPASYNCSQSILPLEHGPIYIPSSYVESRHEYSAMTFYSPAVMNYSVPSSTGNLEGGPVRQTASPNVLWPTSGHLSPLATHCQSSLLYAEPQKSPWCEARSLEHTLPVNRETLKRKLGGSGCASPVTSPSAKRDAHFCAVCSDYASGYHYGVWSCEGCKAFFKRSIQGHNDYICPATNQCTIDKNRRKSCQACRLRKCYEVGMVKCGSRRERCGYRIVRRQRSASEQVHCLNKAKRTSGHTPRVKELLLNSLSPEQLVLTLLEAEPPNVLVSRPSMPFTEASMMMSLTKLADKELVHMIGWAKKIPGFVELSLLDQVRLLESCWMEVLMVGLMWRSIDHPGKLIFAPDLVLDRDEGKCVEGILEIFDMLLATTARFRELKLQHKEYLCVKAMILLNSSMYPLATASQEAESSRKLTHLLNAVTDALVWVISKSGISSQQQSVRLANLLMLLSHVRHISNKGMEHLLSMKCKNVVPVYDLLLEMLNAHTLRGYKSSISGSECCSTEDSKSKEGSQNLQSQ
T1 sequence (P19785 whole entry, looked up): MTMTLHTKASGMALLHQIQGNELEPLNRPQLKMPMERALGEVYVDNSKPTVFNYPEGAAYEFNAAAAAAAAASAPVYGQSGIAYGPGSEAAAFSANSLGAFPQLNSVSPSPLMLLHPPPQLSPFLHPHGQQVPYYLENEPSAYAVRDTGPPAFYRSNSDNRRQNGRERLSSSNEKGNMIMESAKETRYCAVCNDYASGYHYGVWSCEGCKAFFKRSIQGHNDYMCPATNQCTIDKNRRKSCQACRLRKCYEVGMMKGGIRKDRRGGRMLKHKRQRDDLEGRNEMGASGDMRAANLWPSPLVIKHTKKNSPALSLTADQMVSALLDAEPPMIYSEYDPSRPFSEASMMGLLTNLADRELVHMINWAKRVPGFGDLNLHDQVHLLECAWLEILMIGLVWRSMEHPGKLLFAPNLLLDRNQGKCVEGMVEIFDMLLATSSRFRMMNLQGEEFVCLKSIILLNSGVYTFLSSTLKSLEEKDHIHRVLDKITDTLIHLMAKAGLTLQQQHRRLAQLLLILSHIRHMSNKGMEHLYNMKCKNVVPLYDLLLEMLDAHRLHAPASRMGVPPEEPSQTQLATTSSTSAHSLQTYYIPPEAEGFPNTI
Method in brief: (§4)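 Immature female NMRI mice, 20 days old (14.5 ± 1.2 g), randomly grouped 10 per group. Each received a daily sc injection for 3 days of 0.1 mL olive oil solution containing test compound, together with estrone to stimulate uterine growth. Uteri were removed 24 h after the last injection and weighed. Results are reported as % inhibition of the estrone-stimulated uterine weight gain, mean ± SD.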

[14] = biological target: T1, Estrogen receptor (Mus musculus); assay: Estrogenic activity in uterotrophic test in mice at 1500 ug; assay type: functional
Method in brief: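 Uterine growth stimulation in immature female NMRI mice, 20 days old (14.5 ± 1.2 g), 10 per group. Test compound in 0.1 mL olive oil was given sc daily for 3 days. Uteri were excised 24 h after the final injection and weighed. Effect is reported as mean ± SD.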

[15] = biological target: T1, Estrogen receptor (Mus musculus); assay: Estrogenic activity in uterotrophic test in mice at 9 ug; assay type: functional
Method in brief: (§5)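 Immature (20-day-old) female NMRI mice, 14.5 ± 1.2 g, randomized into groups of 10. Given the test compound sc daily for 3 days in 0.1 mL olive oil. Uteri removed 24 h after the last injection; uterine weight taken as the read-out, means ± SD. Dose in μg.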

Rattus norvegicus [16] = species on record: Rattus norvegicus; assay: Percent change in body weight DMBA-induced hormone-dependent mammary carcinoma tumors in ovariectomised rats after 7 days; assay type: functional; method in brief: as §2
[17] = biological target: T1, Estrogen receptor (Mus musculus); assay: Inhibitory activity in mouse uterine weight test at 5 ug; assay type: functional
Method in brief: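 Antiuterotrophic (Dorfman) assay in immature 20-day-old female NMRI mice, groups of 10. Uterine growth was stimulated with estrone (0.1 μg) and the test compound was given alongside it, sc daily for 3 days in 0.1 mL olive oil. Uteri were taken 24 h after the last dose. Uterine weight is reported as means ± SD and inhibition as % of the estrone-stimulated response.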

[18] = biological target: T1, Estrogen receptor (Mus musculus); assay: Inhibitory activity in mouse uterine weight test at 500 ug; assay type: functional
Method in brief: (§6)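 Immature female NMRI mice, 20 days old (14.5 ± 1.2 g), in random groups of 10. They received sc injections daily for 3 days of 0.1 mL olive oil containing test compound, with estrone 0.1 μg given to stimulate uterine growth. Uteri were removed 24 h after the last injection and weighed (mean ± SD). Result is percent inhibition of the estrone-stimulated uterine weight gain.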

Rattus norvegicus [19] = species on record: Rattus norvegicus; assay: Percent change in DMBA-induced hormone-dependent mammary carcinoma tumor area in ovariectomised rats after 28 days; assay type: functional; method in brief: as §2
Rattus norvegicus [20] = species on record: Rattus norvegicus; assay: Complete remission of DMBA-induced hormone-dependent mammary carcinoma tumors in rats at 4 mg; assay type: functional; method in brief: as §1
Rattus norvegicus [21] = species on record: Rattus norvegicus; assay: Final number of DMBA-induced hormone-dependent mammary carcinoma tumors in rats at 1 mg; assay type: functional
Method in brief: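 Sprague-Dawley rats carrying DMBA-induced, hormone-dependent mammary adenocarcinoma, at least one tumor >140 mm², were placed in groups of ten. Compounds were given sc, with doses in mg/kg: a single daily dose Monday to Thursday and a double dose on Friday. Ovariectomy served as a comparator group. New tumors arising during the test were counted.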

Rattus norvegicus [22] = species on record: Rattus norvegicus; assay: Percent unchanged tumor size of DMBA-induced hormone-dependent mammary carcinoma tumors in rats at 2 mg; assay type: functional
Rattus norvegicus [23] = species on record: Rattus norvegicus; assay: Percent unchanged tumor size of DMBA-induced hormone-dependent mammary carcinoma tumors in rats at 4 mg; assay type: functional
Rattus norvegicus [24] = species on record: Rattus norvegicus; assay: Complete remission of DMBA-induced hormone-dependent mammary carcinoma tumors in rats at 1 mg; assay type: functional; method in brief: as §1
Rattus norvegicus [25] = species on record: Rattus norvegicus; assay: Percent change in DMBA-induced hormone-dependent mammary carcinoma tumor area at 1 mg after 28 days; assay type: functional; method in brief: as §3
Mus musculus [26] = species on record: Mus musculus; assay: Vaginal cornification test in mice at 2.5 ug; predominant cellular component leucocytes (diestrus); assay type: functional, organism-based
Mus musculus [27] = species on record: Mus musculus; assay: Vaginal cornification test in mice at 25 ug; predominant cellular component leucocytes (diestrus); assay type: functional, organism-based
Mus musculus [28] = species on record: Mus musculus; assay: Predominant components of vaginal smear at a compound concentration of 500 ug was determined using vaginal cornification test; leucocytes (</= 50%), nucleated and cornified, nucleated cellscharacteristic of antiestrogens; assay type: functional, organism-based
[29] = biological target: T1, Estrogen receptor (Mus musculus); assay: Antiestrogenic activity in uterotrophic test in mice at 2.5 ug (experiment 1); assay type: functional; method in brief: as §4
[30] = biological target: T1, Estrogen receptor (Mus musculus); assay: Antiestrogenic activity in uterotrophic test in mice at 25 ug (experiment 2); assay type: functional; method in brief: as §4
[31] = biological target: T1, Estrogen receptor (Mus musculus); assay: Antiestrogenic activity in uterotrophic test in mice at 0 ug (experiment 1); assay type: functional; method in brief: as §4
[32] = biological target: T1, Estrogen receptor (Mus musculus); assay: Estrogenic activity in uterotrophic test in mice at 800 ug (experiment 2); assay type: functional; method in brief: as §5
Rattus norvegicus [33] = species on record: Rattus norvegicus; assay: Percent change in body weight DMBA-induced hormone-dependent mammary carcinoma tumors in rats at 2 mg for 7 days; assay type: functional
Method in brief: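 Sprague-Dawley rats with DMBA-induced, hormone-dependent mammary adenocarcinoma; animals with at least one tumor over 140 mm² were grouped in tens. Dosed subcutaneously in mg/kg body weight: a single daily dose Monday to Thursday, doubled on Friday. Percent change in body weight was recorded over the test alongside tumor area and remission counts, with untreated controls.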

[34] = biological target: T1, Estrogen receptor (Mus musculus); assay: Inhibitory activity in mouse uterine weight test at 500 ug (experiment 2); assay type: functional; method in brief: as §6

CCCC(c1cccc(O)c1)C(CCC)c1cccc(O)c1 (centres undefined)
Tumors (Rattus norvegicus [1]): 52% | No. of tumors (Rattus norvegicus [2]): 2 | Tumors (Rattus norvegicus [3]): 90% | Change (Rattus norvegicus [4]): -1.1% | Change (Rattus norvegicus [5]): -2.7% | Tumors (Rattus norvegicus [6]): 10% | Tumors (Rattus norvegicus [7]): 9% | Tumors (Rattus norvegicus [8]): 0% | Tumors (Rattus norvegicus [9]): 54% | Tumors (Rattus norvegicus [10]): 17% | No. of tumors (Rattus norvegicus [11]): 22 | No. of tumors (Rattus norvegicus [12]): 22 | Effect [13]: 30.4 | Effect [14]: 28 | Effect [15]: 13.9 | Change (Rattus norvegicus [16]): 3.6% | inhibition [17]: 26% | inhibition [18]: 50% | Change (Rattus norvegicus [19]): -99%

CCC(c1cccc(O)c1)C(CC)c1cccc(O)c1 (stereo in doubt; 20)
Tumors (Rattus norvegicus [20]): 46% | No. of tumors (Rattus norvegicus [21]): 29 | Tumors (Rattus norvegicus [22]): 30% | Tumors (Rattus norvegicus [23]): 19% | Tumors (Rattus norvegicus [24]): 21% | Change (Rattus norvegicus [25]): 47% | Activity (Mus musculus [26]): inactive | Activity (Mus musculus [27]): inactive | Activity (Mus musculus [28]): Weak activity | Effect [29]: 29.5 | Effect [30]: 28.1 | Effect [31]: 12.5 | Effect [32]: 30.8 | Change (Rattus norvegicus [33]): -1.5% | inhibition [34]: 40%

From ChEMBL document CHEMBL1121898, “Potential antiestrogens. Synthesis and evaluation of mammary tumor inhibiting activity of 1,2-dialkyl-1,2-bis(3'-hydroxyphenyl)ethanes” (1981)
